According to article PMC3431965 (The Journal of organic chemistry, 2012):
Residue numbers refer to the chain shown, from its start.

Key:
[1] = biological target: T1, ceramide-specific glucosyltransferase (Mus musculus, UniProt O88693); assay: Ceramide-specific glucosyltransferase assay, mouse testicular microsomes; assay type: biochemical, C57BL/6 mouse; conditions: for ceramide-specific glucosyltransferase IC50 (C57BL/6, mouse): mouse testicular microsomes, n.i. = no inhibition at 1000 µM concentration
T1 sequence (O88693 1-394): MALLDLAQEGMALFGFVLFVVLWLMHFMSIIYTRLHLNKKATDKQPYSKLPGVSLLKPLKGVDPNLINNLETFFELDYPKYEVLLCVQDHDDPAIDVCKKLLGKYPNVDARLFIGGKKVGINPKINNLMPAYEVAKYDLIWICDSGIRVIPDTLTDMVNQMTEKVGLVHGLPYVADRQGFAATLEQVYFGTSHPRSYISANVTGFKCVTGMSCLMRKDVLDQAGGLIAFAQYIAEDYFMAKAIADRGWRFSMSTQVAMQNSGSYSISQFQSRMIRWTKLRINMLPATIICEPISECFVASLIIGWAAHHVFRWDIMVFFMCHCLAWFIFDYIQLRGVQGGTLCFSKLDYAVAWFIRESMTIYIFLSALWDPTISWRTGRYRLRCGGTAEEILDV

[2] = biological target: T2, ceramide-specific glucosyltransferase (Rattus norvegicus, UniProt Q9R0E0); assay: Ceramide-specific glucosyltransferase assay, rat testicular microsomes; assay type: biochemical, Long Evans (LE) rat; conditions: for ceramide-specific glucosyltransferase IC50 (LE rat): rat testicular microsomes, n.i. = no inhibition at 1000 µM concentration
T2 sequence (Q9R0E0 1-394): T1 sequence (O88693 1-394) with D96E, K164R, R249K, T377A

[3] = biological target: T3, testicular β-glucosidase 2 (Rattus norvegicus, UniProt Q5M868); assay: Testicular glucosidase assay; assay type: biochemical, Long Evans (LE) rat; conditions: for β-glucosidase 2 IC50 (LE rat): rat testicular microsomes, n.i. = no inhibition at 1000 µM concentration
T3 sequence (Q5M868 1-912): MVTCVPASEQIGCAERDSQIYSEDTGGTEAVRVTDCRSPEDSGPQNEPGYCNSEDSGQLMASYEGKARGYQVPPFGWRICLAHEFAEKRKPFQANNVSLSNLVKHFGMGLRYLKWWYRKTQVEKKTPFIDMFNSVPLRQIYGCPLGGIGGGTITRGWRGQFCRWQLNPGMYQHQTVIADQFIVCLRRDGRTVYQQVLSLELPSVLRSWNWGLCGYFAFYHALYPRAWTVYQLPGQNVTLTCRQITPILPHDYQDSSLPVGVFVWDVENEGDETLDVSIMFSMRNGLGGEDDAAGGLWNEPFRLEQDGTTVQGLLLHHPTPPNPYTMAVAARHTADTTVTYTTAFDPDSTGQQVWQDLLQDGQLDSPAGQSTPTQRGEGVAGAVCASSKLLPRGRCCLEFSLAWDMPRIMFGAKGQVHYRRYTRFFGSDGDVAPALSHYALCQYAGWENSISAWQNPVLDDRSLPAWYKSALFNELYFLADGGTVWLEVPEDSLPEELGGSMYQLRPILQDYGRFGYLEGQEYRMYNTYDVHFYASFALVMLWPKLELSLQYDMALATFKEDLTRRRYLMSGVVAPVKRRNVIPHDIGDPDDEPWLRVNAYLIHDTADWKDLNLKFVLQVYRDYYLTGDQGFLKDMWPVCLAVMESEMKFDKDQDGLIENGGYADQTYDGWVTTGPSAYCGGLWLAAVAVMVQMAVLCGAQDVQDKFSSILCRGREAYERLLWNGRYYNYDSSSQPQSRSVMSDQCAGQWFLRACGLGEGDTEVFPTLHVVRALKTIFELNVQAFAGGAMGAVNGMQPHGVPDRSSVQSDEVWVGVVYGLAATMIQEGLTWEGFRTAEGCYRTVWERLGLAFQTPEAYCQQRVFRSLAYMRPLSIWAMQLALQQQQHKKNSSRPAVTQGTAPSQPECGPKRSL

[4] = tested on: α-glucosidase (Saccharomyces cerevisiae); assay: Glycosidase inhibition assay, α-glucosidase; assay type: biochemical; conditions: substrate at Km; for α-Glc % Ra (% remaining activity at 100 µM): 100 µM compound
β-glucosidase (almond) = assay: Glycosidase inhibition assay, β-glucosidase; assay type: biochemical; conditions: substrate at Km; for β-Glc % Ra (% remaining activity at 100 µM): 100 µM compound; for IC50: read-out: β-Glc IC50
Summary of the method: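 Enzyme is added last; incubation is 4–5 min at room temperature, then 0.2 M sodium borate (pH 9.8) quenches. Absorbance at 405 nm gives % remaining activity at 100 µM compound. IC50 comes from non-linear fitting of relative activity versus concentration to a Hill-slope equation.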

[5] = biological target: α-galactosidase (green coffee beans) (Coffea arabica, UniProt Q42656); assay: biochemical; conditions: for remaining activity at 100 µM: read-out: α-Gal % Ra (% remaining activity at 100 µM)
Chain of α-galactosidase (green coffee beans) (Q42656 16-378): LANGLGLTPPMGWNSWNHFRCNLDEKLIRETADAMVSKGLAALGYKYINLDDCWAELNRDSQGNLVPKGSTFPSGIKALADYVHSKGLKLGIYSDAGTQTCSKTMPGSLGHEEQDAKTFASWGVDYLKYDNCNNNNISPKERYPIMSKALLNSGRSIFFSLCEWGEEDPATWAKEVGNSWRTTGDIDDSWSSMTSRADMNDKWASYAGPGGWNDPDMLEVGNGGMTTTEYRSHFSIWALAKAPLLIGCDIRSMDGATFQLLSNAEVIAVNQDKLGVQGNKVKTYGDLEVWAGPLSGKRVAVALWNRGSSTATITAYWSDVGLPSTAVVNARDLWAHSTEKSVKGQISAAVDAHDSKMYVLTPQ

[6] = biological target: β-galactosidase (Escherichia coli) (Escherichia coli, UniProt P00722); assay: biochemical; conditions: for remaining activity at 100 µM: read-out: β-Gal % Ra (% remaining activity at 100 µM)
Chain of β-galactosidase (Escherichia coli) (P00722 2-1024): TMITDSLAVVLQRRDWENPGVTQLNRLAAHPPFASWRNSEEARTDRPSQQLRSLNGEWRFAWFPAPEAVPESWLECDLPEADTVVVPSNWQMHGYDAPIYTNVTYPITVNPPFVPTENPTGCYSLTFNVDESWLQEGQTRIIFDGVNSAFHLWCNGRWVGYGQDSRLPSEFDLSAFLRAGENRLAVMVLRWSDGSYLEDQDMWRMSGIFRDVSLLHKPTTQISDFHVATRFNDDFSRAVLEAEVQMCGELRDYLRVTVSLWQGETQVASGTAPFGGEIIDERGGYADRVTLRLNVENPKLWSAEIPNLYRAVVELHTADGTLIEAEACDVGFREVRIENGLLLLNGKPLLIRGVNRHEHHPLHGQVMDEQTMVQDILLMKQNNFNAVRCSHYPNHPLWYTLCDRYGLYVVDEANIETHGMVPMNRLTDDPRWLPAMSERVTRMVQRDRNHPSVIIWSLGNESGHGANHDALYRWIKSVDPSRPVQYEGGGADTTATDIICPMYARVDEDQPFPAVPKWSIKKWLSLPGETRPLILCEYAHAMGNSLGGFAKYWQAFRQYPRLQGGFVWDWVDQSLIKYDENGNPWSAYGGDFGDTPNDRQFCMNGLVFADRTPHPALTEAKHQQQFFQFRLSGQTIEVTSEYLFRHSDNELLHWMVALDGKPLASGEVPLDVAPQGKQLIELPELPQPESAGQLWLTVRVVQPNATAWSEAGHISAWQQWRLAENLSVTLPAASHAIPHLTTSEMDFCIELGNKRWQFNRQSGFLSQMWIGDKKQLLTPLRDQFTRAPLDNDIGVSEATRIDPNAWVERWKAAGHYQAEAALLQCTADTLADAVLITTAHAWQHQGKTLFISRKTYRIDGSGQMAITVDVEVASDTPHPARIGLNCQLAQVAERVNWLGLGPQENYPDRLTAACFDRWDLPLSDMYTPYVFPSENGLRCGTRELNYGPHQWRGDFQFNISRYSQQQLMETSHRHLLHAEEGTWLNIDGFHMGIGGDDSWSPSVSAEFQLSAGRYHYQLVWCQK

[7] = biological target: T4, α-mannosidase (jack bean) (Canavalia ensiformis, UniProt C0HJB3); assay: Glycosidase inhibition assay, α-mannosidase; assay type: biochemical; conditions: for remaining activity at 100 µM: read-out: α-Man % Ra (% remaining activity at 100 µM)
T4 sequence (C0HJB3 1-562 limits assumed): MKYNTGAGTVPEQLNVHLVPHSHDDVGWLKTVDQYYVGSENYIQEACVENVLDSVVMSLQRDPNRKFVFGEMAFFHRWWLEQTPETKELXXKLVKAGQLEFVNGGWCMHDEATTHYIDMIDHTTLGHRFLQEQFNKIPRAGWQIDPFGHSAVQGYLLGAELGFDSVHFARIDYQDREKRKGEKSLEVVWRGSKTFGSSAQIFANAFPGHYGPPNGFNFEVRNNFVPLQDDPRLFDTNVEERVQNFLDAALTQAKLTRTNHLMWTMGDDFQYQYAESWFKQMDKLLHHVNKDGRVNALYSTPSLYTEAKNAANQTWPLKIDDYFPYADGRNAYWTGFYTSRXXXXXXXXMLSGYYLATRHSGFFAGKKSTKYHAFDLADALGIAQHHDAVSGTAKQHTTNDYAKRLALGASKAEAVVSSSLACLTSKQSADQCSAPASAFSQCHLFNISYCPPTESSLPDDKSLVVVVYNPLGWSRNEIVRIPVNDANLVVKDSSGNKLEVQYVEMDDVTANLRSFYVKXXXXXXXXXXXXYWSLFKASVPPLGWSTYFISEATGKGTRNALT
T4 sequence (C0HJB3 563-981 partner limits assumed): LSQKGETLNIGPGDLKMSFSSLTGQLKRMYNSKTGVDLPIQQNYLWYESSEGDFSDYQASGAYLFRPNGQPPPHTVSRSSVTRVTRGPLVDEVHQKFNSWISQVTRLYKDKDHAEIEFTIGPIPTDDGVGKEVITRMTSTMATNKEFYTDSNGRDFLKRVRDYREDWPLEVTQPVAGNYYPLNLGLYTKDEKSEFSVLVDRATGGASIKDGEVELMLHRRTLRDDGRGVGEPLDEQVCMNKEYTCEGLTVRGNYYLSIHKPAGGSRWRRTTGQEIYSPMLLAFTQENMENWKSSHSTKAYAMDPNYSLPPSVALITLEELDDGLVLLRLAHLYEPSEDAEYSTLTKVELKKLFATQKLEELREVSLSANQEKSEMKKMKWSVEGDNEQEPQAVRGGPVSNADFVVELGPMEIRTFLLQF
Summary of the method: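 Enzyme starts the reaction with test compound at 100 µM. After 4–5 min at room temperature, 0.2 M sodium borate (pH 9.8) quenches it. Absorbance is read at 405 nm and reported as % remaining activity.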

[8] = tested on: β-mannosidase (Roman snail); assay: Glycosidase inhibition assay, β-mannosidase; assay type: biochemical; conditions: 100 µM compound; substrate at Km
Summary of the method: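 Test compound is at 100 µM. Enzyme addition starts the reaction, which runs 4–5 min at room temperature before quenching with 0.2 M sodium borate (pH 9.8). Absorbance is read at 405 nm and given as % remaining activity.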

spermatogenesis = conditions: C57B1/6J-related mouse strains; cited from earlier work
human spermatogenesis = conditions: cited from earlier work
[9] = 100 µM compound, substrate at Km

Row | SMILES | IC50 [1] | IC50 [2] | IC50 [3] | α-Glc % Ra (% remaining activity at 100 µM) [4] | β-Glc % Ra (% remaining activity at 100 µM) (β-glucosidase (almond)) | remaining activity at 100 µM [5] | remaining activity at 100 µM [6] | remaining activity at 100 µM [7] | β-Man % Ra (% remaining activity at 100 µM) [8] | ceramide-specific glucosyltransferase IC50 (C57BL/6, mouse) [1] | ceramide-specific glucosyltransferase IC50 (LE rat) [2] | β-glucosidase 2 IC50 (LE rat) [3] | α-Gal % Ra (% remaining activity at 100 µM) [5, 9] | β-Gal % Ra (% remaining activity at 100 µM) [6, 9] | α-Man % Ra (% remaining activity at 100 µM) [7, 9] | IC50 (β-glucosidase (almond)) | IC50 ([4]; read-out: α-Glc IC50) | effect on spermatogenesis (spermatogenesis) | effects on human spermatogenesis (human spermatogenesis)
1 | CCCCN1[C@H](CO)C(O)[C@H]1CO [Compound 22, ((2R,4R)-1-Butyl-3-hydroxyazetidine-2,4-diyl)dimethanol] | > 300 µM | > 300 µM | > 300 µM | 100% | 93% | 100% | 99% | 99% | 99% |  |  |  |  |  |  |  |  |  | 
2 | CCCCN1C[C@@H](O)[C@@H](O)[C@@H](O)[C@H](O)[C@@H](O)C1 [Compound 5, (3S,4R,5S,6R,7R)-1-Butylazocane-3,4,5,6,7-pentaol] |  |  |  | 89% | 87% |  |  |  | 100% | n.i. | n.i. | did not show inhibitory activity and n.i. | 100% | 95% | 100% |  |  |  | 
3 | CCCCCCCCCN1[C@@H](CO)C(O)[C@@H]1CO [Compound 27, ((2S,4S)-3-Hydroxy-1-nonyl-azetidine-2,4-diyl)dimethanol] | > 300 µM | > 300 µM | 70 µM | 100% | 95% | 57% | 99% | 99% | 106% |  |  |  |  |  |  |  |  |  | 
4 | CCCCN1CCC[C@@H](O)[C@H](O)[C@@H](O)C1 [Compound 1, (3S,4S,5R)-1-Butylazocane-3,4,5-triol] |  |  |  | 93% | 37% | 100% | 98% | 100% | 100% | n.i. | n.i. | did not show inhibitory activity and n.i. |  |  |  | 87 µM |  |  | 
5 | CCCCCCCCCN1C/C=C\[C@@H](O)[C@H](O)[C@@H](O)C1 [Compound 4, (3S,4S,5R,Z)-1-Nonyl-1,2,3,4,5,8-hexahydroazocine-3,4,5-triol] |  |  | 904 µM | 90% | 44% | 100% | 90% | 100% | 99% | n.i. | n.i. |  |  |  |  |  |  |  | 
6 | CCCCN1[C@@H](CO)C(O)[C@@H]1CO [Compound 26, ((2S,4S)-1-Butyl-3-hydroxyazetidine-2,4-diyl)dimethanol] | > 300 µM | > 300 µM | > 300 µM | 90% | 82% | 98% | 96% | 98% | 95% |  |  |  |  |  |  |  |  |  | 
7 | CCCCN1C[C@H](O)[C@@H](O)[C@H](O)[C@H]1CO [NB-DNJ, N-butyldeoxynojirimycin] |  |  |  |  |  |  |  |  |  |  |  |  |  |  |  |  | 1.03 mM | active | no discernible effects
8 | CCCCCCCCCN1[C@H](CO)C(O)[C@H]1CO [Compound 23, ((2R,4R)-3-Hydroxy-1-nonylazetidine-2,4-diyl)dimethanol] | > 300 µM | > 300 µM | > 300 µM | 100% | 95% | 99% | 88% | 100% | 115% |  |  |  |  |  |  |  |  |  | 
9 | CCCCCCCCCN1CCC[C@@H](O)[C@H](O)[C@@H](O)C1 [Compound 2, (3S,4S,5R)-1-Nonylazocane-3,4,5-triol] |  |  | 803 µM | 84% | 43% | 100% | 92% | 100% | 93% | n.i. | n.i. |  |  |  |  | 92 µM |  |  | 
